ChEMBL document CHEMBL1154086, “Novel Biginelli dihydropyrimidines with potential anticancer activity: a parallel synthesis and CoMSIA study” (Eur J Med Chem, 2009)
Activity calls are given as the source filed them. The calls are words filed in the database; no cut-off is given here.

Assays:
Format in all cases: functional
[1] = system: Radical scavenging activity; assay: Antioxidant activity assessed as DPPH radical scavenging activity at 100 ug after 30 mins by ELISA
In short: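 Ethanolic DPPH (200 µl) mixed with 10 µl compound solution (100 µg) in 96-well plate, 37 °C for 30 min; decrease in absorbance read at 490 nm on ELISA reader. Ascorbic acid (10 µg) standard.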

MCF7 = assay: Anticancer activity against human MCF7 cells assessed as cell viability at 10 ug after 3 hrs by trypan blue dye exclusion assay
In short: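 MCF-7 cells grown in peritoneal cavity of albino mice (25–30 g) after i.p. injection of 1 × 10^6 cells/ml; aspirated day 15, washed three times in HBSS, adjusted to 1 × 10^6 cells/ml. 0.1 ml cells plus 0.1 ml compound (10 µg), 37 °C, 5% CO2, 3 h. Trypan blue (0.4%, 1:1) exclusion, haemocytometer count; % cytotoxicity versus untreated control, triplicate.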

[2] = system: Radical scavenging activity; assay: Antioxidant activity assessed as DPPH radical scavenging activity after 30 mins by ELISA
In short: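 DPPH discolouration in 96-well plate: 200 µl ethanolic DPPH plus 10 µl compound solution; 37 °C, 30 min; absorbance at 490 nm on ELISA reader. IC50 (concentration inhibiting 50% of free radicals) from serial dilutions below 100 µg. Ascorbic acid (10 µg) standard.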

IC50 [2] [µg] | Structure (SMILES) | Activity [1] | Activity (MCF7) [%]
 | CC1=C(C(=O)Nc2ccccc2Cl)C(c2ccncc2)NC(=O)N1 (centres undefined) | inactive | 59
 | CC1=C(C(=O)Nc2ccccc2Cl)C(c2ccncc2)NC(=S)N1 (centres undefined) | inactive | 72
 | CNC(=O)C1=C(C)NC(=S)NC1c1ccc(O)c(OC)c1 (centres undefined) | inactive | 41
 | CNC(=O)C1=C(C)NC(=O)NC1c1ccco1 (centres undefined) | inactive | 61
 | COc1ccc(C2NC(=S)NC(C)=C2C(=O)Nc2ccccc2Cl)cc1 (centres undefined) | inactive | 47
 | CNC(=O)C1=C(C)NC(=O)NC1c1ccccc1 (centres undefined) | inactive | 27
 | CNC(=O)C1=C(C)NC(=S)NC1c1ccc(OC)cc1 (centres undefined) | inactive | 48
58 | CNC(=O)C1=C(C)NC(=S)NC1c1cccc([N+](=O)[O-])c1 (centres undefined) |  | 39
 | CNC(=O)C1=C(C)NC(=O)NC1c1ccc(O)c(OC)c1 (centres undefined) | inactive | 49
 | CC1=C(C(=O)Nc2ccccc2Cl)C(c2ccco2)NC(=S)N1 (centres undefined) | inactive | 76
 | CNC(=O)C1=C(C)NC(=O)NC1C(=O)/C=C/c1ccccc1 (centres undefined) | inactive | 47
 | CC1=C(C(=O)Nc2ccccc2Cl)C(C(=O)/C=C/c2ccccc2)NC(=S)N1 (centres undefined) | inactive | 71
 | CC1=C(C(=O)Nc2ccccc2Cl)C(c2ccc(Br)cc2)NC(=O)N1 (centres undefined) | inactive | 7
 | CC1=C(C(=O)Nc2ccccc2Cl)C(c2ccccc2O)NC(=O)N1 (centres undefined) | inactive | 58
 | CNC(=O)C1=C(C)NC(=S)NC1c1ccco1 (centres undefined) | inactive | 57
 | CNC(=O)C1=C(C)NC(=S)NC1c1ccccc1O (centres undefined) | inactive | 45

IC50 [2] [µg] | Structure (SMILES) | Activity [1] | Activity (MCF7) [%]
 | CC1=C(C(=O)Nc2ccccc2Cl)C(c2ccco2)NC(=O)N1 (centres undefined) | inactive | 69
 | CC1=C(C(=O)Nc2ccccc2Cl)C(c2ccccc2)NC(=O)N1 (centres undefined) | inactive | 30
 | COc1cc(C2NC(=O)NC(C)=C2C(=O)Nc2ccccc2Cl)ccc1O (centres undefined) | inactive | 52
 | CC1=C(C(=O)Nc2ccccc2Cl)C(c2ccccc2O)NC(=S)N1 (centres undefined) | inactive | 49
 | CC1=C(C(=O)Nc2ccccc2Cl)C(c2ccccc2)NC(=N)N1C#N (centres undefined) | inactive | 35
 | CC1=C(C(=O)Nc2ccccc2Cl)C(c2ccccc2)NC(=S)N1 (centres undefined) | inactive | 25
 | CC1=C(C(=O)Nc2ccccc2Cl)C(C(=O)/C=C/c2ccccc2)NC(=O)N1 (centres undefined) | inactive | 79
 | CNC(=O)C1=C(C)NC(=O)NC1c1ccc(OC)cc1 (centres undefined) | inactive | 41
 | CNC(=O)C1=C(C)NC(=S)NC1c1ccccc1 (centres undefined) | inactive | 35
 | COc1ccc(C2NC(=O)NC(C)=C2C(=O)Nc2ccccc2Cl)cc1 (centres undefined) | inactive | 51
 | CC1=C(C(=O)Nc2ccccc2Cl)C(c2cccc([N+](=O)[O-])c2)NC(=O)N1 (centres undefined) | inactive | 29
63 | CNC(=O)C1=C(C)NC(=O)NC1c1cccc([N+](=O)[O-])c1 (centres undefined) |  | 23
 | CC1=C(C(=O)Nc2ccccc2Cl)C(c2cccc([N+](=O)[O-])c2)NC(=S)N1 (centres undefined) | inactive | 13
 | CNC(=O)C1=C(C)NC(=O)NC1c1ccncc1 (centres undefined) | inactive | 64
 | CC1=C(C(=O)Nc2ccccc2Cl)C(c2ccc(Br)cc2)NC(=S)N1 (centres undefined) | inactive | 18
 | COc1cc(C2NC(=S)NC(C)=C2C(=O)Nc2ccccc2Cl)ccc1O (centres undefined) | inactive | 45
